Where two headings read alike, the source gives them in different places.
Experiments:
[1] = tested on: 97 oncogenic and related kinases; test: Commercial kinome screen; type: binding
[2] = tested on: DLBCL cell lines; test: Apoptosis assay; type: cell-based
In short: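 Flow-cytometric cell death: DLBCL cell lines treated as indicated for 24 h, alone or combined with the PERK inhibitor GSK2606414 or with 200 nM ISRIB. Cells washed once in ice-cold PBS, then co-stained with PE-Annexin V and 7-aminoactinomycin D. Mean ± SEM, n=3 biological replicates; unpaired two-tailed t-tests.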

[3] = tested on: OCI-Ly3; test: Protein; type: cell-based; conditions: OCI-Ly3, Fig. S3D
[4] = tested on: protein synthesis in DLBCL cells; test: O-propargyl puromycin; type: cell-based; conditions: concentrations relative to LD50, 4, 16 or 24 hours
In short: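 DLBCL cells treated 4, 16 or 24 h with test compound, silvestrol or carboplatin, at concentrations scaled to each agent's LD50. Cells pulsed with O-propargyl puromycin, washed twice in PBS and click-labelled with Alexa-488 azide. Flow cytometry gave mean fluorescence on live-gated cells, normalised to DMSO. Mean ± SEM, n=3; unpaired two-tailed t-tests with Benjamini–Krieger–Yekutieli correction.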

[5] = tested on: OCI-Ly3 xenograft; test: OCI-Ly3 xenograft; type: in vivo
In short: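 Female SCID mice, 8–10 weeks old. 10 × 10^6 OCI-Ly3 cells, washed in ice-cold PBS and mixed 1:1 with matrigel, implanted s.c. in the flank. Tumors dissected at 500 mm3, dissociated, and 1 × 10^6 serially transplanted cells implanted s.c. At ≥50 mm3, mice pair-matched to vehicle or 40 mg/kg i.p. twice weekly. Weight and tumor volume monitored twice weekly; n=8; two-way ANOVA.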

[6] = Single-dose maximum tolerated dose study; type: in vivo; conditions: for tolerability, single dose: five female CD-1 mice
[7] = target: DDX17 (Homo sapiens, UniProt Q92841); test: Malachite green ATP hydrolysis counter-screen, DDX17; type: biochemical
Sequence of DDX17 (Q92841 whole entry, species assumed): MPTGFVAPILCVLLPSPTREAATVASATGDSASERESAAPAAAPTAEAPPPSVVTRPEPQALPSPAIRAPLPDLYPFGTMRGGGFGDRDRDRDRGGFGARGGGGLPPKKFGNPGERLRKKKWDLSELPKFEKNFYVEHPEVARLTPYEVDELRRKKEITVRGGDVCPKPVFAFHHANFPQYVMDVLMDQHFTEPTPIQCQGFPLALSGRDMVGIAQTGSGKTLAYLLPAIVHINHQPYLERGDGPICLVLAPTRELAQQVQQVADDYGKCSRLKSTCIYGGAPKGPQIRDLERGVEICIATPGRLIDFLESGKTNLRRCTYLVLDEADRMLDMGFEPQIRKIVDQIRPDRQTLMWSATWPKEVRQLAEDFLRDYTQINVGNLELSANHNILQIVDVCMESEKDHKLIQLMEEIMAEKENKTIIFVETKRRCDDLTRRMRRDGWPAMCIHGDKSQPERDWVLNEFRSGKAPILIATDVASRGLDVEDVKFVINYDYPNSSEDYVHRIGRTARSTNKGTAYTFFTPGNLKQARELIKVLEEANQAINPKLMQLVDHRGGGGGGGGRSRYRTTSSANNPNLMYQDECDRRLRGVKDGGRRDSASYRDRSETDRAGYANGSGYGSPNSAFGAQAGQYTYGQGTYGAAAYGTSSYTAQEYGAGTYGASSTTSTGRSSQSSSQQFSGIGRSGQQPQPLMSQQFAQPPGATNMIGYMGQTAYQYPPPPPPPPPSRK

[8] = tested on: normal human peripheral-blood mononuclear cells; test: Potency against normal peripheral-blood mononuclear cells; type: cell-based; conditions: Fig. S1B
[9] = target: bacterial chaperonin GroEL (Escherichia coli, UniProt P0A6F5); test: Malachite green ATP hydrolysis counter-screen, GroEL; type: biochemical
Sequence of bacterial chaperonin GroEL (P0A6F5 whole entry): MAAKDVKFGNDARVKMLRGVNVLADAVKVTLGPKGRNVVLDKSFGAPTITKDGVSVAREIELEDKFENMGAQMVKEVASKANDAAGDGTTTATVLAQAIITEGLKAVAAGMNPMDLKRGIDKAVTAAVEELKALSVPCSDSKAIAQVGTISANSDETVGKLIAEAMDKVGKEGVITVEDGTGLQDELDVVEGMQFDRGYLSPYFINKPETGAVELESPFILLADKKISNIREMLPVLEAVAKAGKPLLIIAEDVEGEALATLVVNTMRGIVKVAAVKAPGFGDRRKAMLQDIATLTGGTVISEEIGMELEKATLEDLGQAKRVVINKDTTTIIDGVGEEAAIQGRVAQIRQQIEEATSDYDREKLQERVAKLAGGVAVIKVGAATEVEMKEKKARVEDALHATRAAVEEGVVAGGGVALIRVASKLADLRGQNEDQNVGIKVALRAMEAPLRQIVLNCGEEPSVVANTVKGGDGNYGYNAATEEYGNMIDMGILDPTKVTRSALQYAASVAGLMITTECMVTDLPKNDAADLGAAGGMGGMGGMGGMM

[10] = target: human chaperone HSP70 (Homo sapiens, UniProt P0DMV8); test: Malachite green ATP hydrolysis counter-screen, HSP70; type: biochemical
Sequence of human chaperone HSP70 (P0DMV8 whole entry): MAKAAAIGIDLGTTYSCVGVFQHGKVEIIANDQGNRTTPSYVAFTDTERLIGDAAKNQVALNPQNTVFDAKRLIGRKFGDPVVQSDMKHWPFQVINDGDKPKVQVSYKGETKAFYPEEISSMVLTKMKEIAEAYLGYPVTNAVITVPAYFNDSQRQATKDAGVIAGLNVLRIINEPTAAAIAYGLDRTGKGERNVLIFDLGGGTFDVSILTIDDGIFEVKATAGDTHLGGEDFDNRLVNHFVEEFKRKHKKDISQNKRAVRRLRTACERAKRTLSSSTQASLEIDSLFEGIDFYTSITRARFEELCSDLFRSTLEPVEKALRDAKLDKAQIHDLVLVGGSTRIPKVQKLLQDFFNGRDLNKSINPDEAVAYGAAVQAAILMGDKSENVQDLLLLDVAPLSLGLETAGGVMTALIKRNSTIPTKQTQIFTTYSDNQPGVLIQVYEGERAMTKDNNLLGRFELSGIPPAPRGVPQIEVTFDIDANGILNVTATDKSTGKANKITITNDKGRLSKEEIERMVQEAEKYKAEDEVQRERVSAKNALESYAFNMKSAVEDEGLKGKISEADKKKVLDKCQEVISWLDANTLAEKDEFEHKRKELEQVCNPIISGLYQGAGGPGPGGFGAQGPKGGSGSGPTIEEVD

[11] = tested on: SU-DHL-6 flank tumors; test: SU-DHL-6 xenograft; type: in vivo
In short: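 Female SCID mice, 8–10 weeks old. 2 × 10^6 SU-DHL-6 cells, washed in ice-cold PBS and mixed 1:1 with matrigel, injected s.c. into the right flank. At 60 mm3, mice pair-matched to vehicle (sterile water, 5.2% tween-80, 5.2% PEG-400) or 20 mg/kg test compound i.p. daily for 5 days. Weight and tumor volume measured twice weekly; mean ± SEM, n=8.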

[12] = tested on: Harvard/Wellcome cancer cell line collection; test: Growth inhibition screen, Harvard/Wellcome cell line collection; type: cell-based; conditions: 344/924 cell lines
[13] = target: eIF4A1-K238E (Homo sapiens, UniProt P60842, K238E); test: Malachite green ATP hydrolysis assay, eIF4A1-K238E mutant; type: biochemical
Sequence of eIF4A1-K238E (P60842 whole entry K238E): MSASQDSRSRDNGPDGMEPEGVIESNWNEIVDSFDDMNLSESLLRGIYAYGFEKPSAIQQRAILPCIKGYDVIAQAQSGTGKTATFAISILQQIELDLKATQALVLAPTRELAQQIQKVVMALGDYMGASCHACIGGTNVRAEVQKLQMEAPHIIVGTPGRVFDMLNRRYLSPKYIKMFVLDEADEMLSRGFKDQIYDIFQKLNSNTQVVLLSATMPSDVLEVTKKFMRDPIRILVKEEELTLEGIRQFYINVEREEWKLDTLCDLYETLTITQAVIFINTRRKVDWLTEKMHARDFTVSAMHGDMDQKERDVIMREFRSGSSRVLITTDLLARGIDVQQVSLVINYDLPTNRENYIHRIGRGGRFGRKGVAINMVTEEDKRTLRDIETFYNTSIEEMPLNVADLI
In short: (§1)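 Malachite green ATPase run at 37 °C for 1 h. eIF4A1 wild-type, K82R (500 nM) or K238E (500 nM) in 20 mM MES-NaOH pH 6.0, 100 mM potassium acetate, 2.5 mM MgCl2, 1% glycerol, 1 mM DTT. ATP gradient 0–2 mM. Aliquot mixed with 9.3 µM malachite green, 53 mM ammonium molybdate, 1 M HCl, 0.04% Tween 20. Mean ± SEM, n=3.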

[14] = tested on: OCI-Ly3 cells; test: Polysome profiling; type: cell-based; conditions: OCI-Ly3, 2 μM elatol
[15] = tested on: DLBCL cell lines; test: Proliferation assay; type: cell-based; conditions: three DLBCL cell lines, single elatol treatment
In short: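 Three DLBCL lines seeded on day 0 and given a single dose of DMSO vehicle or test compound at indicated concentrations. Viable cells counted daily by trypan blue exclusion. Mean ± SEM, n=3.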

[16] = target: T1, eIF4A1 (Homo sapiens, UniProt P60842); test: Malachite green ATP hydrolysis assay, wildtype eIF4A1; type: biochemical
T1 sequence (P60842 whole entry): as the sequence (P60842 whole entry K238E) above, with E238K counted along it
In short: as §1

[17] = Tolerability in non-tumor bearing SCID mice; type: in vivo; conditions: for tolerability: non-tumor bearing SCID mice
In short: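 Non-tumor-bearing female SCID mice, 8–10 weeks old, dosed i.p. daily for 5 days at 10, 20 or 30 mg/kg and monitored for weight and activity. Complete blood counts (white blood cells, hemoglobin, platelets) measured on a Hemavet950. For 20 mg/kg: mean ± SEM, n=17 vehicle and 7 treated.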

[18] = tested on: primary chronic lymphocytic leukemia (CLL) cells; test: OPP labeling in primary CLL patient cells; type: cell-based
[19] = target: T1, eIF4A1; test: Isothermal titration calorimetry; type: binding
In short: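 eIF4A dialysed 12 h against 20 mM MES-KOH pH 6.0, 10 mM potassium acetate, 2.5 mM MgCl2, 1% glycerol, 1 mM DTT. Protein was matched to 2% DMSO, degassed and placed in the cell. 12–20 injections of 0.2 mM test compound in the same buffer, every 200 s over 3000 s. Peaks integrated to 75 s post-injection and fit to an independent binding model. Replicates run at 25 and 10 µM eIF4A.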

[20] = tested on: SNU-398; test: Viability assay in SNU-398 cells; type: cell-based; conditions: for type of effect on SNU-398 cells: 72-hour treatment; for LD50: SNU-398, 72-hour treatment
[21] = target: eIF4A1-K82R (Homo sapiens, UniProt P60842, K82R); test: Malachite green ATP hydrolysis assay, eIF4A1-K82R mutant; type: biochemical
Sequence of eIF4A1-K82R (P60842 whole entry K82R): as the sequence (P60842 whole entry K238E) above, with K82R, E238K counted along it
In short: as §1

[22] = tested on: Non-Hodgkin Lymphoma cell lines; test: Viability assay; type: cell-based; conditions: for activity against non-Hodgkin lymphoma (NHL) cell lines (LD50): initial screen hits, DLBCL cell lines, Fig. 1A
[23] = target: DDX3 (Homo sapiens, UniProt O00571); test: Malachite green ATP hydrolysis counter-screen, DDX3; type: biochemical
Sequence of DDX3 (O00571 whole entry, species assumed): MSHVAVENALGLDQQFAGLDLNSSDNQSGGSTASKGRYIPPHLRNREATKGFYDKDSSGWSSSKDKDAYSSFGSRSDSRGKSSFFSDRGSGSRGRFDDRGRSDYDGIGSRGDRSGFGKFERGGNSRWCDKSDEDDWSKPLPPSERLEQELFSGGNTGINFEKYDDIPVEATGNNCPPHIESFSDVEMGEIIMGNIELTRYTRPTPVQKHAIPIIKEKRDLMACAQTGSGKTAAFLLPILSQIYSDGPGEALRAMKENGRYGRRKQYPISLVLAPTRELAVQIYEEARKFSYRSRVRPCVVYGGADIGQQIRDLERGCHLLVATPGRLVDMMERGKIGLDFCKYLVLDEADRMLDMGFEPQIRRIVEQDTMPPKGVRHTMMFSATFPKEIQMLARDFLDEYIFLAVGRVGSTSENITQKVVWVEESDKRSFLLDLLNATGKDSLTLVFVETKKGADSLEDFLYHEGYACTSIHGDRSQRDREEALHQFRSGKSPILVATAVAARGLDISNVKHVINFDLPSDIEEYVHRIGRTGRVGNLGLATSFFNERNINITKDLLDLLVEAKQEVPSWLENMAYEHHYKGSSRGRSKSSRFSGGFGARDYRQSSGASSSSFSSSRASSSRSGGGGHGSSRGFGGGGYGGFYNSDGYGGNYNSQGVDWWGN

[24] = target: eIF4A1 helicase activity (Homo sapiens, UniProt P60842); test: Fluorescence-based helicase assay; type: biochemical; conditions: cell-free, RNA unwinding de-quenching
Sequence of eIF4A1 helicase activity (P60842 whole entry): as the sequence (P60842 whole entry K238E) above, with E238K counted along it

[25] = tested on: eIF2α-S51 A/A and S/S MEFs; test: Viability; type: cell-based, Murine; conditions: Mus musculus, 72 h
[26] = tested on: Atf4−/− and WT MEFs; test: Viability; type: cell-based, Murine; conditions: Mus musculus, 72 h, read-out: IC50, viability, Atf4−/− MEFs, 72 hour
[27] = target: DDX39A (Homo sapiens, UniProt O00148); test: Malachite green ATP hydrolysis counter-screen, DDX39A; type: biochemical
Sequence of DDX39A (O00148 whole entry, species assumed): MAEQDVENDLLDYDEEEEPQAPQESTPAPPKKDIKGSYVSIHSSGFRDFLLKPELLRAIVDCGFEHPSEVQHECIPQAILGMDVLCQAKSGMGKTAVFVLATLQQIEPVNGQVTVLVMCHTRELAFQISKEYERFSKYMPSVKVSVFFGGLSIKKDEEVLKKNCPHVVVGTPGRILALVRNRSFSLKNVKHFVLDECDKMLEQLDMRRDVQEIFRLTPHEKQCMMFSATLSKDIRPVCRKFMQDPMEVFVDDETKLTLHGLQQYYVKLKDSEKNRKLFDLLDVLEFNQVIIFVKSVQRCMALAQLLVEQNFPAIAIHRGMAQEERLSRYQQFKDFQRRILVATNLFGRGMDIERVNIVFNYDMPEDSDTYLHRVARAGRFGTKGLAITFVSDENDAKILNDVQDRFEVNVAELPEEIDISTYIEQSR

[28] = tested on: SNU-398; test: Western blot in SNU-398 cells; type: cell-based; conditions: 16 hours; for activity against mTORC1 targets (phosphorylation of S6 and 4EBP1): 200 nM rapamycin, 100 nM silvestrol, 1 μM elatol
[29] = target: p97 (Homo sapiens, UniProt P55072); test: Malachite green ATP hydrolysis counter-screen, p97; type: biochemical
Sequence of p97 (P55072 whole entry): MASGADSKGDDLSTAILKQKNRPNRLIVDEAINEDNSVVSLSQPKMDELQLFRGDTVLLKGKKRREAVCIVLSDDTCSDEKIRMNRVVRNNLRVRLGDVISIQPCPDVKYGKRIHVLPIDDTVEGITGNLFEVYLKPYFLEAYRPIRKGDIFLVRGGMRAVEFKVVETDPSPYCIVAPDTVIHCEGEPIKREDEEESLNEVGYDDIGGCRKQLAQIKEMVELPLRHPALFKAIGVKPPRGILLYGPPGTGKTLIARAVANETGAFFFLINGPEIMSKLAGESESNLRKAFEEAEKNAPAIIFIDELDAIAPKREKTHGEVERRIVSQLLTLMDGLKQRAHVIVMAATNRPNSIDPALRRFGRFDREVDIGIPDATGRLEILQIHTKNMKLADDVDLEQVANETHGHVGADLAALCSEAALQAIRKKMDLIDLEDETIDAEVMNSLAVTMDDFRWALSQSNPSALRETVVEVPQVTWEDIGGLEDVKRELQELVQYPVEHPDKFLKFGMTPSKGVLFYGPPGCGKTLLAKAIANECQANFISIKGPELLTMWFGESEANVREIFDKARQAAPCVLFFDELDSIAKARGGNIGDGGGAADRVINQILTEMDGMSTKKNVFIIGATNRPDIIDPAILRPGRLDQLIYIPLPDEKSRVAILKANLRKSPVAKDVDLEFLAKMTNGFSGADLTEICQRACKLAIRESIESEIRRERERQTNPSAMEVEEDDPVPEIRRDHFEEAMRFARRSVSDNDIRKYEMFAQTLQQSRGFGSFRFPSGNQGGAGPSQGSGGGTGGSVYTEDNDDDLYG

[30] = tested on: engrafted B16 murine melanoma cells; conditions: 10 mg/kg daily i.p. or p.o.; cited from earlier work
[31] = tested on: HEK-293 cells; test: Dual-luciferase reporter assay; type: cell-based; conditions: eight-hour treatment
In short: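 HEK-293 cells (7 × 10^5) transfected with 400 ng of a dual-luciferase plasmid using Lipofectamine 3000. Treated 36 h after transfection for 8 h, then lysed with a dual-luciferase kit and read in triplicate. Luciferase units normalized to DMSO-treated cells; mean ± SEM, n=3.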

[32] = tested on: NIH/3T3 cells; test: Viability; type: cell-based

C=C1C[C@H](O)[C@H](Br)C(C)(C)[C@@]12CCC(C)=C(Cl)C2 [elatol]
activity against 97 oncogenic and related kinases [1]: no activity | effect of ISRIB on elatol's toxicity ([2]; OCI-Ly3 cells, combination with 200 nM ISRIB): no effect | effect of PERK inhibitor GSK2606414 on elatol's potency ([2]; annexin V staining, 24 hours, combination with PERKi): no significant reversal | apoptosis ([2]; by 24 hours, most sensitive DLBCL line): greater than 50% | concentration at which mRNA reductions become significant [3]: 500 to 1000 nM | concentration at which protein-expression changes begin [3]: 100 nM | protein synthesis measured by incorporation of OPP [4]: global decline of protein synthesis | tolerability in tumor-bearing mice ([5]; 40 mg/kg i.p. twice per week): well-tolerated | tumor growth compared to vehicle-treated controls ([5]; 40 mg/kg i.p. twice per week, p=0.0117): significant reduction of tumor growth | tolerability in tumor-bearing mice ([5]; single dose at 65 mg/kg, OCI-Ly3 engrafted SCID mice): morbidity and weight loss | tolerability, single dose ([6]; 50 mg/kg single i.p. dose): tolerated 50 mg/kg without issue | tolerability, single dose ([6]; 65 mg/kg single i.p. dose): tolerated 65 mg/kg without issue | mice dying or moribund requiring sacrifice ([6]; 80 mg/kg single i.p. dose, within five days): 3/5 | mortality, single dose ([6]; 100 mg/kg single i.p. dose, within five days): all five animals in group 2 died | tolerated dose relative to silvestrol ([6]; CD-1, SCID, mouse, in vivo, 14 days): ~ 100 x | activity against ATP hydrolysis by DDX17 [7]: no activity | potency against normal PBMC relative to tumor lines [8]: less potent | activity against ATP hydrolysis by GroEL [9]: no activity | activity against ATP hydrolysis by HSP70 [10]: no activity | time tumor growth was halted from the start of treatment ([11]; 20 mg/kg i.p. daily for 5 days, one cycle): 12 days | tolerability in tumor-bearing mice ([11]; 20 mg/kg i.p. daily, first five-day cycle): weight loss and overt signs of toxicity | share of cell lines having IC50 < 1μM [12]: 37% | IC50 [13]: 34.2 ± 12.8 µM | polysome translation ([14]; 16 hours): complete elimination of polysome translation | polysome translation ([14]; two-hour treatment): moderately reduced polysome translation | effect on proliferation [15]: completely halted proliferation | IC50 [16]: 16.4 µM | tolerability ([17]; 10 mg/kg daily x 5 days i.p.): neither 10 mg/kg nor 20 mg/kg resulted in signs of toxicity | Day 5 complete blood counts versus vehicle ([17]; 20 mg/kg daily for 5 days): no differences | tolerability ([17]; 20 mg/kg daily x 5 days i.p.): neither 10 mg/kg nor 20 mg/kg resulted in signs of toxicity | tolerability ([17]; 30 mg/kg daily i.p., stopped after three days): weight loss and reduced animal activity | protein translation measured by OPP labeling ([18]; primary CLL cells stimulated with anti IgM): significantly reduced protein translation | OPP labeling ([18]; unstimulated primary CLL cells, or non-malignant T-cells): did not significantly inhibit OPP labeling | Kd [19]: 1980 ± 310 nM | type of effect on SNU-398 cells [20]: highly cytotoxic | LD50 [20]: 219 nM | IC50 [21]: 85.5 ± 31.8 µM | toxic concentration in the preliminary screen of cancer cell lines ([22]; preliminary screen): less than 1 μM | fold less potent than silvestrol ([22]; sensitive tumor cells in vitro): 5–10 fold | activity against ATP hydrolysis by DDX3 [23]: no activity | effect on eIF4A1 helicase activity [24]: inhibition | IC50 ([25]; read-out: IC50, viability, eIF2α-S51 A/A MEFs, 72 hour): 1030 nM | IC50 ([25]; read-out: IC50, viability, eIF2α-S51 S/S MEFs, 72 hour): 1400 nM | IC50 [26]: 2780 nM | activity against ATP hydrolysis by DDX39A [27]: no activity | activity against mTORC1 targets (phosphorylation of S6 and 4EBP1) [28]: no activity | ATF4 expression ([28]; SNU-398, 1 μM elatol): induced expression of the transcription factor ATF4 | activity against ATP hydrolysis by p97 [29]: no activity | antitumor activity [30]: antitumor activity | cap-dependent versus IRES driven luciferase expression [31]: down-regulated cap-dependent protein translation more strongly than cap-independent IRES driven expression

C=C1CC[C@@](C)(c2cc(Br)c(C)cc2O)[C@H]1C [allolaurinterol, reference compound]
activity against non-Hodgkin lymphoma (NHL) cell lines (LD50) [22]: > 10 µM

CC(C)=C[C@@H]1C[C@H](C)c2c(O)cc(C)c3c2C1=C(C)C(=O)C3=O [elisabatin A, reference compound]
activity against non-Hodgkin lymphoma (NHL) cell lines (LD50) [22]: > 10 µM

COC(=O)[C@H]1[C@@H](O)[C@@]2(O)c3c(OC)cc(O[C@@H]4O[C@@H]([C@H](O)CO)CO[C@H]4OC)cc3O[C@@]2(c2ccc(OC)cc2)[C@@H]1c1ccccc1 [silvestrol]
protein synthesis measured by incorporation of OPP [4]: global decline of protein synthesis | increased potency of silvestrol relative to elatol ([32]; 3T3 fibroblasts, Fig. 5F): > 500 x | type of effect on SNU-398 cells [20]: highly cytotoxic | LD50 [20]: 41 nM | activity against mTORC1 targets (phosphorylation of S6 and 4EBP1) [28]: no activity

N.N.O=C([O-])C1(C(=O)[O-])CCC1.[Pt+2] [carboplatin]
protein synthesis measured by incorporation of OPP [4]: no significant decline | change in drug sensitivity on eIF4A1 knockdown ([32]; NIH-3T3 shRLuc vs sh4A1): no change in drug sensitivity

CO[C@H]1C[C@@H]2CC[C@@H](C)[C@@](O)(O2)C(=O)C(=O)N2CCCC[C@H]2C(=O)O[C@H]([C@H](C)C[C@@H]2CC[C@@H](O)[C@H](OC)C2)CC(=O)[C@H](C)/C=C(\C)[C@@H](O)[C@@H](OC)C(=O)[C@H](C)C[C@H](C)/C=C/C=C/C=C/1C [rapamycin, reference compound]
type of effect on SNU-398 cells [20]: cytostatic | activity against mTORC1 targets (phosphorylation of S6 and 4EBP1) [28]: potently inhibits phosphorylation

From PMC6500731 (Clinical cancer research : an official journal of the …, 2018)
